ChEMBL document CHEMBL4431393, “Polar Recognition Group Study of Keap1-Nrf2 Protein-Protein Interaction Inhibitors” (ACS Med Chem Lett, 2016)
Converted amounts (≈) assume the structure as drawn.

Experiments:
[1] = Permeability of the compound at pH 7.4 by PAMPA method; format: ADME; conditions: read-out: permeability
Outline: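 Effective permeability coefficients (Pe) were determined by a standard parallel artificial membrane permeability assay run on an automated PAMPA instrument. This reads out passive transcellular diffusion.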

[2] = Dissociation constant, pKa of the compound by Avdeef-Bucher potentiometric titration method; format: physicochemical
[3] = Intrinsic solubility of the compound at pH 7.4 by potentiometric acid-base titration method; format: physicochemical; conditions: buffer, read-out: Intrinsic_solubility
[4] = Partition coefficient, logD of the compound at pH 7.4 by Avdeef-Bucher potentiometric titration method; format: physicochemical; conditions: octanol/water
[5] = biological target: Keap1/Nrf2 (Homo sapiens, UniProt Q14145); experiment: Inhibition of Keap1 Kelch domain/FITC-9mer Nrf2 (unknown origin) interaction after 30 mins by fluorescence polarization assay; format: protein assay
Sequence of Keap1/Nrf2 (Q16236 whole entry, the tested form may be a part): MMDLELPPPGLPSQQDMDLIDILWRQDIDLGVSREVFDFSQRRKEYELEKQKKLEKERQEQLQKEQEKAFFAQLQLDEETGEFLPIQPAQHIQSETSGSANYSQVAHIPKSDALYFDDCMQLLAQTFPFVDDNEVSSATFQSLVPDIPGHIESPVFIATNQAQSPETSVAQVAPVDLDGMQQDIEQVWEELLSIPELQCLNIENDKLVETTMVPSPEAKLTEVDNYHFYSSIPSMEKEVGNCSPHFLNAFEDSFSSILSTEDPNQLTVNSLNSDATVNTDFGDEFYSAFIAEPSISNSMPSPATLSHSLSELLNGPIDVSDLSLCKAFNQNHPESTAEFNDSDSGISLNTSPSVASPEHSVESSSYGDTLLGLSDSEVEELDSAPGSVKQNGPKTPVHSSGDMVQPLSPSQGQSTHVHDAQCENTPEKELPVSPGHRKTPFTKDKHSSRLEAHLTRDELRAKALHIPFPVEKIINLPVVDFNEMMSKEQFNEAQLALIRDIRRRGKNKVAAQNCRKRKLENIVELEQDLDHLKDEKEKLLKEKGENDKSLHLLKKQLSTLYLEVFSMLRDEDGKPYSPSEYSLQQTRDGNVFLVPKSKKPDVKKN
Sequence of Keap1/Nrf2 (Q14145 whole entry, the tested form may be a part): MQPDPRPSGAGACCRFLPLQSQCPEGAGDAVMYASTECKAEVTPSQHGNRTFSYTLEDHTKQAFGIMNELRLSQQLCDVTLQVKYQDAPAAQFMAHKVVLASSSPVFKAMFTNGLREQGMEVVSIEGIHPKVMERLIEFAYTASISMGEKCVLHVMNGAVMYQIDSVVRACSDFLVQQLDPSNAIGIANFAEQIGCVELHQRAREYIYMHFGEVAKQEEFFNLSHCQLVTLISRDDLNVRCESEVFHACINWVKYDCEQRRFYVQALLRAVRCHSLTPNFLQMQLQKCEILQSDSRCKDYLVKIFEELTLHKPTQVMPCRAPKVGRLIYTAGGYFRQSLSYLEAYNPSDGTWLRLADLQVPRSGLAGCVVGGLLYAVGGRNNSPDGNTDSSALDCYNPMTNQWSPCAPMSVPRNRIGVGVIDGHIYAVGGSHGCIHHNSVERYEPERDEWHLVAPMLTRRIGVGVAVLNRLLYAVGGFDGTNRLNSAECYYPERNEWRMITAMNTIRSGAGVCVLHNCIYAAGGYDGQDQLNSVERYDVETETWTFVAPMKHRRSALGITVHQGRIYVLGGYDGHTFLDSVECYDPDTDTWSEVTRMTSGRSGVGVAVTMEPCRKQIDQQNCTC

Row | Papp [1] [×10⁻⁶ cm/s] | pKa [2] | solubility [3] [µg/mL] | logD [4] | IC50 [5] [µM] | Compound
1 | 0.265 | 4.79 | 5000 (≈ 7480 µM) | – | – | CC(=O)Nc1ccc(S(=O)(=O)N(CC(=O)O)c2ccc(N(CC(=O)O)S(=O)(=O)c3ccc(NC(C)=O)cc3)c3ccccc23)cc1
2 | – | 8.12 | 942 (≈ 1350 µM) | 2.87 | 2.6 | CC(=O)Nc1ccc(S(=O)(=O)N(CC(=O)NO)c2ccc(N(CC(=O)NO)S(=O)(=O)c3ccc(NC(C)=O)cc3)c3ccccc23)cc1
3 | – | 10.5 | 14.1 (≈ 22.4 µM) | 4.65 | > 50 | CC(=O)Nc1ccc(S(=O)(=O)N(CC#N)c2ccc(N(CC#N)S(=O)(=O)c3ccc(NC(C)=O)cc3)c3ccccc23)cc1
4 | – | 9.67 | 698 (≈ 976 µM) | 3.01 | 0.609 | CC(=O)Nc1ccc(S(=O)(=O)N(Cc2c[nH]nn2)c2ccc(N(Cc3c[nH]nn3)S(=O)(=O)c3ccc(NC(C)=O)cc3)c3ccccc23)cc1
5 | – | 10.8 | 655 (≈ 1020 µM) | 2.99 | > 50 | CC(=O)Nc1ccc(S(=O)(=O)N(CCO)c2ccc(N(CCO)S(=O)(=O)c3ccc(NC(C)=O)cc3)c3ccccc23)cc1
6 | 42.3 | 5.12 | 3500 (≈ 4880 µM) | 2.31 | – | CC(=O)Nc1ccc(S(=O)(=O)N(Cc2nn[nH]n2)c2ccc(N(Cc3nn[nH]n3)S(=O)(=O)c3ccc(NC(C)=O)cc3)c3ccccc23)cc1
7 | – | 10.5 | 36.4 (≈ 52.2 µM) | 3.91 | > 50 | COC(=O)CN(c1ccc(N(CC(=O)OC)S(=O)(=O)c2ccc(NC(C)=O)cc2)c2ccccc12)S(=O)(=O)c1ccc(NC(C)=O)cc1
8 | – | 10.7 | 11.2 (≈ 17.8 µM) | 4.75 | > 50 | C#CCN(c1ccc(N(CC#C)S(=O)(=O)c2ccc(NC(C)=O)cc2)c2ccccc12)S(=O)(=O)c1ccc(NC(C)=O)cc1
9 | – | 9.8 | 388 (≈ 583 µM) | 3.21 | > 50 | CC(=O)Nc1ccc(S(=O)(=O)N(CC(N)=O)c2ccc(N(CC(N)=O)S(=O)(=O)c3ccc(NC(C)=O)cc3)c3ccccc23)cc1
